Results taken from ChEMBL document CHEMBL1641468, “Synthesis of modified siRNA bearing C-5 polyamine-substituted pyrimidine nucleoside in their 3'-overhang regions and its RNAi activity” (Bioorg Med Chem Lett, 2011).
Active and inactive are the calls of the source. The calls are words filed in the database; no cut-off is given here.

How the values were obtained:
[1] = Chemical stability of the compound in presence of snake venom phosphodiesterase after 30 mins by RP-HPLC analysis; assay type: physicochemical; conditions: 0.5 h
Outline: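 Each oligoribonucleotide (0.8 nmol) incubated with snake venom phosphodiesterase, a 3'-exonuclease (0.01 U), in 200 mM Tris–HCl pH 8.0 with 100 mM MgCl₂ at 37 °C for 5 and 30 min; mixtures analysed by RP-HPLC, remaining full-length RNA expressed as fraction of total RNA from chromatogram peak areas.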

[2] = biological target: T1, Hepatocyte nuclear factor 4-alpha (Homo sapiens) (UniProt P41235); experiment: Inhibition of HNF4alpha mRNA expression in human HepG2 cells after 24 hrs by real-time RT-PCR
T1 sequence (whole entry): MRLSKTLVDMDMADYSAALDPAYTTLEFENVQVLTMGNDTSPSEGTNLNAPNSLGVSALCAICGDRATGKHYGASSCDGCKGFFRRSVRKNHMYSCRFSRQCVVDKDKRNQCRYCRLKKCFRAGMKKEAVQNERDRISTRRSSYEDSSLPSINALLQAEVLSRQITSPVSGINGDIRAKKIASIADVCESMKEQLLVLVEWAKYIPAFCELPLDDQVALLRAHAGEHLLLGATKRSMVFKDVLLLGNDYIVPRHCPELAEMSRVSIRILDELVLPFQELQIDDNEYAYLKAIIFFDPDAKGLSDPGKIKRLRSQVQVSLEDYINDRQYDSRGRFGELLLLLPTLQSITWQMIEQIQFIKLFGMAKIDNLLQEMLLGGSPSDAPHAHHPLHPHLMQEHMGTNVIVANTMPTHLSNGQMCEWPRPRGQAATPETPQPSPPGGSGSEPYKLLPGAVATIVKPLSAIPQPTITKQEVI

[3] = biological target: T1, Hepatocyte nuclear factor 4-alpha (Homo sapiens); experiment: Inhibition of HNF4alpha mRNA expression in human HepG2 cells after 24 hrs by RT-PCR analysis; assay type: cell-based; conditions: in the assay text read “after 48 hrs” for “after 24 hrs”
Outline: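 HepG2 cells were grown in DMEM with 5% FBS at 37 °C and transfected with siRNA using a transfection reagent. After 24 h at 37 °C, the medium was changed to DMEM with 10% FBS and cells were incubated a further 24 h. Total RNA was reverse-transcribed for real-time PCR (40 cycles). HNF4α mRNA was normalized to GAPDH by ΔΔCt and expressed relative to nonsense control siRNA, using the mean Ct of duplicate PCRs from independent cells.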

SMILES	Stability [1]	Activity [2]	Activity [3]
Cc1cn([C@H]2C[C@H](OP(=O)(O)OC[C@H]3O[C@@H](n4cc(CC(=O)NCCN(CCN)CCN)c(=O)[nH]c4=O)C[C@@H]3O)[C@@H](COP(=O)(O)O[C@@H]3[C@H](O)[C@@H](COP(=O)(O)O[C@H]4[C@@H](O)[C@H](n5cnc6c(N)ncnc65)O[C@@H]4COP(=O)(O)O[C@H]4[C@@H](O)[C@H](n5ccc(N)nc5=O)O[C@@H]4COP(=O)(O)O[C@H]4[C@@H](O)[C@H](n5cnc6c(N)ncnc65)O[C@@H]4COP(=O)(O)O[C@@H]4[C@H](O)[C@@H](COP(=O)(O)O[C@@H]5[C@H](O)[C@@H](COP(=O)(O)O[C@H]6[C@@H](O)[C@H](n7ccc(=O)[nH]c7=O)O[C@@H]6COP(=O)(O)O[C@@H]6[C@H](O)[C@@H](COP(=O)(O)O[C@@H]7[C@H](O)[C@@H](COP(=O)(O)O[C@H]8[C@@H](O)[C@H](n9ccc(=O)[nH]c9=O)O[C@@H]8COP(=O)(O)O[C@@H]8[C@H](O)[C@@H](COP(=O)(O)O[C@H]9[C@@H](O)[C@H](n%10ccc(N)nc%10=O)O[C@@H]9COP(=O)(O)O[C@@H]9[C@H](O)[C@@H](COP(=O)(O)O[C@H]%10[C@@H](O)[C@H](n%11ccc(=O)[nH]c%11=O)O[C@@H]%10COP(=O)(O)O[C@@H]%10[C@H](O)[C@@H](COP(=O)(O)O[C@H]%11[C@@H](O)[C@H](n%12cnc%13c(N)ncnc%13%12)O[C@@H]%11COP(=O)(O)O[C@H]%11[C@@H](O)[C@H](n%12ccc(N)nc%12=O)O[C@@H]%11COP(=O)(O)O[C@@H]%11[C@H](O)[C@@H](COP(=O)(O)O[C@H]%12[C@@H](O)[C@H](n%13cnc%14c(=O)[nH]c(N)nc%14%13)O[C@@H]%12COP(=O)(O)O)O[C@H]%11n%11cnc%12c(=O)[nH]c(N)nc%12%11)O[C@H]%10n%10cnc%11c(=O)[nH]c(N)nc%11%10)O[C@H]9n9cnc%10c(=O)[nH]c(N)nc%109)O[C@H]8n8cnc9c(=O)[nH]c(N)nc98)O[C@H]7n7cnc8c(=O)[nH]c(N)nc87)O[C@H]6n6cnc7c(=O)[nH]c(N)nc76)O[C@H]5n5cnc6c(=O)[nH]c(N)nc65)O[C@H]4n4cnc5c(=O)[nH]c(N)nc54)O[C@H]3n3cnc4c(N)ncnc43)O2)c(=O)[nH]c1=O	Stable	Active	Active
NCCN(CCN)CCNC(=O)Cc1cn([C@H]2C[C@H](OP(=O)(O)OC[C@H]3O[C@@H](n4cc(CC(=O)NCCN(CCN)CCN)c(=O)[nH]c4=O)C[C@@H]3O)[C@@H](COP(=O)(O)O[C@@H]3[C@H](O)[C@@H](COP(=O)(O)O[C@H]4[C@@H](O)[C@H](n5cnc6c(N)ncnc65)O[C@@H]4COP(=O)(O)O[C@H]4[C@@H](O)[C@H](n5ccc(N)nc5=O)O[C@@H]4COP(=O)(O)O[C@H]4[C@@H](O)[C@H](n5cnc6c(N)ncnc65)O[C@@H]4COP(=O)(O)O[C@@H]4[C@H](O)[C@@H](COP(=O)(O)O[C@@H]5[C@H](O)[C@@H](COP(=O)(O)O[C@H]6[C@@H](O)[C@H](n7ccc(=O)[nH]c7=O)O[C@@H]6COP(=O)(O)O[C@@H]6[C@H](O)[C@@H](COP(=O)(O)O[C@@H]7[C@H](O)[C@@H](COP(=O)(O)O[C@H]8[C@@H](O)[C@H](n9ccc(=O)[nH]c9=O)O[C@@H]8COP(=O)(O)O[C@@H]8[C@H](O)[C@@H](COP(=O)(O)O[C@H]9[C@@H](O)[C@H](n%10ccc(N)nc%10=O)O[C@@H]9COP(=O)(O)O[C@@H]9[C@H](O)[C@@H](COP(=O)(O)O[C@H]%10[C@@H](O)[C@H](n%11ccc(=O)[nH]c%11=O)O[C@@H]%10COP(=O)(O)O[C@@H]%10[C@H](O)[C@@H](COP(=O)(O)O[C@H]%11[C@@H](O)[C@H](n%12cnc%13c(N)ncnc%13%12)O[C@@H]%11COP(=O)(O)O[C@H]%11[C@@H](O)[C@H](n%12ccc(N)nc%12=O)O[C@@H]%11COP(=O)(O)O[C@@H]%11[C@H](O)[C@@H](COP(=O)(O)O[C@H]%12[C@@H](O)[C@H](n%13cnc%14c(=O)[nH]c(N)nc%14%13)O[C@@H]%12COP(=O)(O)O)O[C@H]%11n%11cnc%12c(=O)[nH]c(N)nc%12%11)O[C@H]%10n%10cnc%11c(=O)[nH]c(N)nc%11%10)O[C@H]9n9cnc%10c(=O)[nH]c(N)nc%109)O[C@H]8n8cnc9c(=O)[nH]c(N)nc98)O[C@H]7n7cnc8c(=O)[nH]c(N)nc87)O[C@H]6n6cnc7c(=O)[nH]c(N)nc76)O[C@H]5n5cnc6c(=O)[nH]c(N)nc65)O[C@H]4n4cnc5c(=O)[nH]c(N)nc54)O[C@H]3n3cnc4c(N)ncnc43)O2)c(=O)[nH]c1=O	Stable	Active	Active
